Experimental data reported in ChEMBL document CHEMBL1938357, “Inhibition of Dengue virus and West Nile virus proteases by click chemistry-derived benz[d]isothiazol-3(2H)-one derivatives” (Bioorg Med Chem, 2012).
The source made the active and inactive calls. The rule behind the calls is not given here.

Assays:
dengue virus type 2 [1] = test: Inhibition of Dengue virus 2 NS2B-NS3 protease expressed in Escherichia coli using Bz-Nle-Lys-Arg-Arg-AMC as substrate at 25 uM measured every 90 sec upto 30 mins by spectrofluorometry
Summary of the method: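 DENV2 NS2B(hydrophilic cofactor)-NS3pro, linked via Q-R and expressed in E. coli Top 10 F′, at 25 nM in 200 mM Tris-HCl pH 9.5, 6 mM NaCl, 30% glycerol. Compound at 25 μM (1% DMSO final) was pre-incubated at room temperature with enzyme. Bz-Nle-Lys-Arg-Arg-AMC added at 5.0 μM; read at 37 °C, ex 380/em 460 nm, every 90 s up to 30 min. % inhibition from RFU ± compound; triplicate averages.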

[2] = Inhibition of Dengue virus 2 NS2B-NS3 protease expressed in Escherichia coli using Bz-Nle-Lys-Arg-Arg-AMC as substrate measured every 90 sec upto 30 mins by spectrofluorometry; set-up: species or system dengue virus type 2
Summary of the method: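 Inhibitors at 10 nM, 50 nM, 0.1, 1, 2, 5, 10 and 25 μM were incubated 15 min with DENV2 NS2B-NS3pro (50 nM) in 200 mM Tris-HCl, 6 mM NaCl, 30% glycerol, pH 9.5. Bz-Nle-Lys-Arg-Arg-AMC (5.0 μM) was then added. Signal recorded at 37 °C (ex 380, em 460 nm) with buffer subtracted. IC50 derived by curve fitting.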

dengue virus type 2 [3] = test: Inhibition of Dengue virus 2 NS2B-NS3 protease expressed in Escherichia coli using Bz-Nle-Lys-Arg-Arg-AMC as substrate at 25 uM measured every 90 sec upto 30 mins by spectrofluorometry in the presence of 0.1% CHAPS
Summary of the method: (§1)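 Detergent re-screen: 200 mM Tris-HCl pH 9.5, 6 mM NaCl, 30% glycerol, 0.1% CHAPS, with DENV2 NS2B-NS3pro at 25 nM or WNV NS2BH-NS3pro (5-residue spacer) at 28 nM. Compound at 25 μM, 1% DMSO final, pre-incubated at room temperature with enzyme. Substrate Bz-Nle-Lys-Arg-Arg-AMC at 5.0 μM; fluorescence at 380/460 nm at 37 °C over 30 min. Percent inhibition from RFU with vs without compound; triplicate averages.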

West Nile virus = test: Inhibition of West Nile virus NS2B-NS3 protease expressed in Escherichia coli using Bz-Nle-Lys-Arg-Arg-AMC as substrate at 25 uM measured every 90 sec upto 30 mins by spectrofluorometry; summary of the method: as §1
[4] = Inhibition of Dengue virus 2 NS2B-NS3 protease expressed in Escherichia coli using Bz-Nle-Lys-Arg-Arg-AMC as substrate by spectrofluorometry; set-up: species or system dengue virus type 2

| SMILES | inhibition (dengue virus type 2 [1]) | IC50 [2] [µM] | inhibition (dengue virus type 2 [3]) | inhibition (West Nile virus) | Ki [4] [µM] |
| --- | --- | --- | --- | --- | --- |
| O=C(Cn1sc2ccccc2c1=O)Nc1cccc(OCc2cn(CC(=O)c3ccccc3)nn2)c1 | Active | 6.22 | Active | Active |  |
| COC(=O)c1cccc(Cn2cc(CNC(=O)Cn3sc4ccccc4c3=O)nn2)c1 | inactive |  |  |  |  |
| O=C(Cn1sc2ccccc2c1=O)Nc1cccc(OCc2cn(CC(=O)Nc3ccccc3Oc3ccccc3)nn2)c1 | Active | 3.48 | Active | Active | 4.77 |
| O=C(Cn1sc2ccccc2c1=O)NCc1cn(Cc2ccccc2)nn1 | inactive |  |  |  |  |
| O=C(Cn1sc2ccccc2c1=O)NCc1cn(Cc2cccc(F)c2)nn1 | inactive |  |  |  |  |
| O=C(Cn1sc2ccccc2c1=O)NCc1cn(CSc2ccccc2)nn1 | inactive |  |  |  |  |
| COc1ccc(Cn2cc(CNC(=O)Cn3sc4ccccc4c3=O)nn2)cc1 | inactive |  |  |  |  |
| O=C(Cn1sc2ccccc2c1=O)NCc1cn(CC(=O)Nc2ccc(Oc3ccccc3)cc2)nn1 | Active | 4.87 | Active | Active |  |
| O=C(Cn1sc2ccccc2c1=O)NCc1cn(CC(=O)Nc2cccc(Oc3ccccc3)c2)nn1 | Active |  | Active |  |  |
| O=C(Cn1cc(COc2cccc(NC(=O)Cn3sc4ccccc4c3=O)c2)nn1)Nc1ccccc1 | Active | 13.4 | Active | Active |  |
| O=C(Cn1sc2ccccc2c1=O)NCc1cn(CC(=O)Nc2ccccc2Oc2ccccc2)nn1 | inactive |  |  |  |  |
| CC(C)(C)OC(=O)Cn1cc(CNC(=O)Cn2sc3ccccc3c2=O)nn1 | inactive |  |  |  |  |
| O=C(O)Cn1cc(CNC(=O)Cn2sc3ccccc3c2=O)nn1 | inactive |  |  |  |  |
| O=C(Cn1sc2ccccc2c1=O)NCc1cn(Cc2ccc(F)cc2)nn1 | inactive |  |  |  |  |
| O=C(Cn1cc(COc2cccc(NC(=O)Cn3sc4ccccc4c3=O)c2)nn1)Nc1ccc(Oc2ccccc2)cc1 | Active | 4.45 | Active | Active |  |
| O=C(Cn1sc2ccccc2c1=O)NCc1cn(CC(=O)Nc2ccccc2)nn1 | inactive |  |  |  |  |
| O=C(Cn1sc2ccccc2c1=O)NCc1cn(CCCc2ccccc2)nn1 | inactive |  |  |  |  |
| O=C(Cn1sc2ccccc2c1=O)NCc1cn(CC(=O)c2ccccc2)nn1 | inactive |  |  |  |  |
| COC(=O)c1cccc(Cn2cc(COc3cccc(NC(=O)Cn4sc5ccccc5c4=O)c3)nn2)c1 | Active |  | Active |  |  |
| O=C(Cn1sc2ccccc2c1=O)NCc1cn(CCc2ccccc2)nn1 | inactive |  |  |  |  |
| O=C(Cn1cc(COc2cccc(NC(=O)Cn3sc4ccccc4c3=O)c2)nn1)Nc1cccc(Oc2ccccc2)c1 | Active | 4.59 | Active | Active |  |
| O=C(Cn1sc2ccccc2c1=O)NCc1cn(CCOc2ccccc2)nn1 | inactive |  |  |  |  |
